From ChEMBL document CHEMBL1129272, “Identification of the first retinoid X, receptor homodimer antagonist” (J Med Chem, 1996)

How the values were obtained:
[1] = target: T1, Retinoic acid receptor gamma (Homo sapiens, UniProt P13631); experiment: Inhibition of [3H]ATRA binding to Retinoic acid receptor RAR gamma
T1 sequence (P13631 whole entry): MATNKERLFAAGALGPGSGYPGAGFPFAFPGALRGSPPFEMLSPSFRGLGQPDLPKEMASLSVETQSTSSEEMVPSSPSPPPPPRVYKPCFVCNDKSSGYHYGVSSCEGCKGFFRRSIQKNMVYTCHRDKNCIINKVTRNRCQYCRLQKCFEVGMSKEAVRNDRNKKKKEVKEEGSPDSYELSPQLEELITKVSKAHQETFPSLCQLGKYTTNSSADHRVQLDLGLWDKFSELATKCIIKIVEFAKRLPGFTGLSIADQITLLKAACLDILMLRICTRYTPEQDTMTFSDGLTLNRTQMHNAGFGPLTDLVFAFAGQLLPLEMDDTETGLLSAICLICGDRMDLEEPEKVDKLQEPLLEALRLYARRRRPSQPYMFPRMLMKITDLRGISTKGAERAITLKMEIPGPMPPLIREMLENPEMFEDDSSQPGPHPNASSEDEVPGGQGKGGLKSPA
Method in brief: (§1)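 Receptors expressed recombinantly in a baculovirus system. Binding was measured by competition against 5 nM [3H]-all-trans-RA. Ki was calculated by the Cheng–Prusoff method.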

[2] = target: T2, Retinoic acid receptor beta (Homo sapiens, UniProt P10826); experiment: Transcriptional activation of Retinoic acid receptor RAR beta
T2 sequence (P10826 whole entry): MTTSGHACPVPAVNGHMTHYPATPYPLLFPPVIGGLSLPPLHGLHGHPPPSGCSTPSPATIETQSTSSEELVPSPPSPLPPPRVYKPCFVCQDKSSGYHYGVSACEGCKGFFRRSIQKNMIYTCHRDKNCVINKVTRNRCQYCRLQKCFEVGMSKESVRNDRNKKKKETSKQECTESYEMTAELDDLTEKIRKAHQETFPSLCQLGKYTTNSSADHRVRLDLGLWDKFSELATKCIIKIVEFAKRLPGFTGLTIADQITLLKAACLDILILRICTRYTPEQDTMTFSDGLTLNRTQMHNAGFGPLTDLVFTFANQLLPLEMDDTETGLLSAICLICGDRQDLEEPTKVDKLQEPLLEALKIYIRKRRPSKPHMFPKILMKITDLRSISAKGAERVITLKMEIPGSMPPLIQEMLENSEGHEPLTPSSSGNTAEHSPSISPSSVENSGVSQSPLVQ
Method in brief: (§2)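 CV-1 cells were transiently cotransfected with the receptor expression vector, a ΔMTV-TREp-Luc reporter and an RSV-β-Gal internal control, then incubated with compound (log dilutions, 1 x 10^-12 to 1 x 10^-5 M). Luciferase was normalized by β-galactosidase. Response is % of the all-trans-RA maximum, giving EC50. Three experiments, triplicates at each concentration.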

[3] = target: T2, Retinoic acid receptor beta; experiment: Inhibition of [3H]ATRA binding to Retinoic acid receptor RAR beta; method in brief: as §1
[4] = target: T3, Retinoic acid receptor RXR-alpha (Homo sapiens, UniProt P19793); experiment: Inhibition of [3H]targretin binding to Retinoid X receptor RXR alpha
T3 sequence (P19793 whole entry): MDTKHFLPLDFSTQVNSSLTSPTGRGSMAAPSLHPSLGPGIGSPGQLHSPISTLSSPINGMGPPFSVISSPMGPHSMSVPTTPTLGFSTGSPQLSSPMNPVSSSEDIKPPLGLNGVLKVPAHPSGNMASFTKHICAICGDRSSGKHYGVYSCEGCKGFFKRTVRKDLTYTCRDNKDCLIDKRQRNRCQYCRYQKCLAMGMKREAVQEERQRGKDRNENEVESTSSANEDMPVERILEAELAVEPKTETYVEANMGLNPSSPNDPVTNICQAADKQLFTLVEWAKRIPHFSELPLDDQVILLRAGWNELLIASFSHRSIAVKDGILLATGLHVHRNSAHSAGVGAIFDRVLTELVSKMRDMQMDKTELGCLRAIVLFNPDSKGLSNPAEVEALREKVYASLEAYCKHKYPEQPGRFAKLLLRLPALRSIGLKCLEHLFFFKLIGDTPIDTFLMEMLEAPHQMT

[5] = target: T4, Retinoic acid receptor RXR-gamma (Homo sapiens, UniProt P48443); experiment: Transcriptional activation of Retinoid X receptor RXR gamma
T4 sequence (P48443 whole entry): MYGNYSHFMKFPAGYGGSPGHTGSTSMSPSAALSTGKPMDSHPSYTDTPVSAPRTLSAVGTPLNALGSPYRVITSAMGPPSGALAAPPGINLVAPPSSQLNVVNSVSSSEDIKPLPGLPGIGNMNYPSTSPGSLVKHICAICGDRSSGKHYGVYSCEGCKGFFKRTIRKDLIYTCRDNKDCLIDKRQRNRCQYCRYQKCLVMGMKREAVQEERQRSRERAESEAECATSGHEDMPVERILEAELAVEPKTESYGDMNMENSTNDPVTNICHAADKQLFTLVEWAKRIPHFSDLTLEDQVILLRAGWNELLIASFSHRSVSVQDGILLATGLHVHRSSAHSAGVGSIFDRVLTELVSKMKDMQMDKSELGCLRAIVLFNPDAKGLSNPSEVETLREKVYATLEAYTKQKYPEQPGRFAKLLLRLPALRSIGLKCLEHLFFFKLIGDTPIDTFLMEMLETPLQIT
Method in brief: (§3)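 In transiently cotransfected CV-1 cells, the receptor vector was paired with a reporter (RXRβ: CPRE-tk-Luc; RXRγ: CRBPII-tk-Luc) plus an RSV-β-Gal internal control. Compound was tested at 1 x 10^-12 to 1 x 10^-5 M in log dilutions. Luciferase was corrected by β-galactosidase and expressed as % of the 9-cis-RA maximum to give EC50. Three experiments, triplicate points.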

[6] = target: T4, Retinoic acid receptor RXR-gamma; experiment: Inhibition of [3H]targretin binding to Retinoid X receptor RXR gamma
Method in brief: (§4)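 Recombinant receptors were expressed in a baculovirus system. Test ligands competed with [3H]Targretin (LGD1069) for binding. Ki values were derived by the Cheng–Prusoff method.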

[7] = target: T5, Retinoic acid receptor alpha (Homo sapiens, UniProt P10276); experiment: Transcriptional activation of Retinoic acid receptor RAR alpha; method in brief: as §2
T5 sequence (P10276 whole entry): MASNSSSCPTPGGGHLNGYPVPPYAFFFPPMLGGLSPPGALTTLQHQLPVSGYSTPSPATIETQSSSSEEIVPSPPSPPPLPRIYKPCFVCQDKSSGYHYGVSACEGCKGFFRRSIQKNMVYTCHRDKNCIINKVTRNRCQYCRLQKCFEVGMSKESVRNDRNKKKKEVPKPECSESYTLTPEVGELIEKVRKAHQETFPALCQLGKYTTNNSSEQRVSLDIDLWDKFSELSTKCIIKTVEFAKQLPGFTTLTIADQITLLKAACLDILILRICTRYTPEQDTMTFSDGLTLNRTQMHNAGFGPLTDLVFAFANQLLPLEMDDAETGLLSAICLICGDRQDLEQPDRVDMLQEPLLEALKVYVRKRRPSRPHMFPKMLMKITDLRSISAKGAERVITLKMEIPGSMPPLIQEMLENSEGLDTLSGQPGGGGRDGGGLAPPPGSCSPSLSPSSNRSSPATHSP

[8] = target: T5, Retinoic acid receptor alpha; experiment: Inhibition of [3H]ATRA binding to Retinoic acid receptor RAR alpha; method in brief: as §1
[9] = target: T6, Retinoic acid receptor RXR-beta (Homo sapiens, UniProt P28702); experiment: Transcriptional activation of Retinoid X receptor RXR beta; method in brief: as §3
T6 sequence (P28702 whole entry): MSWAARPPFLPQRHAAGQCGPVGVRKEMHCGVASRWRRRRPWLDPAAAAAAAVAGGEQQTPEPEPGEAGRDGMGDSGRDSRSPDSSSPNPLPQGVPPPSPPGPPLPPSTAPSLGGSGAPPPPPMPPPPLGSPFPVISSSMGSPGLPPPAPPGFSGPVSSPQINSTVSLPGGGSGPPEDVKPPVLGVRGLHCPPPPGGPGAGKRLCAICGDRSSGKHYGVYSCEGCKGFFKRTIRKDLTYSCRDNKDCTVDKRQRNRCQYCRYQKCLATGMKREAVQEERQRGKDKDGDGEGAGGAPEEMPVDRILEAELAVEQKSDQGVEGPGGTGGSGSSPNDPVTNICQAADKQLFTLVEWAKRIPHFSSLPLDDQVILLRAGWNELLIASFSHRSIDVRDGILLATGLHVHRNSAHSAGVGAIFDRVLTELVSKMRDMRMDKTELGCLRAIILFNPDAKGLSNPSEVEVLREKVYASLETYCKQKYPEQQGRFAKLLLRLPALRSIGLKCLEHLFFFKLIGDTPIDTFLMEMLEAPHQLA

[10] = target: T6, Retinoic acid receptor RXR-beta; experiment: Inhibition of [3H]-Targretin binding to Retinoid X receptor RXR beta; method in brief: as §4
[11] = target: T1, Retinoic acid receptor gamma; experiment: Transcriptional activation of Retinoic acid receptor RAR gamma; method in brief: as §2
[12] = target: T3, Retinoic acid receptor RXR-alpha; experiment: Transcriptional ativation of Retinoid X receptor RXR alpha

Structure (SMILES)	Ki [1] [nM]	EC50 [2] [nM]	Ki [3] [nM]	Ki [4] [nM]	EC50 [5] [nM]	Ki [6] [nM]	EC50 [7] [nM]	Ki [8] [nM]	EC50 [9] [nM]	Ki [10] [nM]	EC50 [11] [nM]	EC50 [12] [nM]
COc1cc2c(cc1\C(C)=C/C=C/C(C)=C/C(=O)O)C(C)(C)CCC2(C)C	437	8	400	2	9	4	40	306	8	2	17	5
CCOc1cc2c(cc1\C(C)=C/C=C/C(C)=C/C(=O)O)C(C)(C)CCC2(C)C	4210	31	3120	4	7	17		2580	9	12	121	8
CCCOc1cc2c(cc1\C(C)=C/C=C/C(C)=C/C(=O)O)C(C)(C)CCC2(C)C	6090		2590					1790		9	192	
